Data set [1] in a line: folding enthalpy; higher = less favourable; fluorescence melt of hairpins on a sequencing array, two-state fit. To be noted: sodium 0.088 M. Put shortly:
(§1)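 Cy3 signals were normalised both to pre-quench Cy3 and to control constructs. They came from library hairpins carrying annealed Cy3 and quencher oligos on a sequenced MiSeq flow cell, imaged in 50 mM Na-HEPES pH 8.0, 25 mM NaCl, in 2.5 °C steps up to 60 °C. Bootstrapped two-state fits gave melting temperature and folding enthalpy, and four replicates were combined by inverse variance. Fitted temperatures were then raised by 9.35 °C to match UV melts.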

Data set [2] can be described thus: melting temperature; fluorescence melt of hairpins on a sequencing array, two-state fit, raised by 9.35 °C to match UV melts. To be noted: sodium 0.088 M. In a few lines:
as §1

As for GATCCCACGGGGATC ((((((...)))))), in data set [1], the folding enthalpy is -33.5 kcal/mol. In addition, in data set [2], the Tm was found to be 65.6 °C.
As for GATCCCAGCGGGATC ((((((...)))))), the folding enthalpy in data set [1] is -37.9 kcal/mol. The Tm in data set [2] was 68.9 °C.
Regarding GATCCCAGTGGGGATC ((((((....)))))), in data set [1], the folding enthalpy was -32.7 kcal/mol. The Tm in data set [2] turned out to be 62.3 °C.
Consider GATCCCATAGGGATC ((((((...)))))), for which the folding enthalpy in data set [1] is -36.9 kcal/mol. Besides, in data set [2], the Tm came to 67 °C.
As to GATCCCATAGGGGATC ((((((....)))))), the folding enthalpy in data set [1] was -32.9 kcal/mol. For the same sequence, the Tm in data set [2] was found to be 60.4 °C.
For the sequence GATCCCATCAGGGATC ((((((....)))))), the folding enthalpy in data set [1] is -36.3 kcal/mol. In addition, in data set [2], the Tm was found to be 65.7 °C.
Turning to GATCCCATCCGGGATC ((((((....)))))), the folding enthalpy in data set [1] was -36.8 kcal/mol. The Tm in data set [2] is 64.2 °C.
Consider GATCCCATCGGGATC ((((((...)))))), for which, in data set [1], the folding enthalpy is -36.5 kcal/mol. Moreover, in data set [2], the Tm was 67.4 °C.
As for GATCCCATTAGGGATC ((((((....)))))), in data set [1], the folding enthalpy is -36.5 kcal/mol. Moreover, in data set [2], the Tm was determined as 63 °C.
Regarding GATCCCATTCGGGATC ((((((....)))))), the folding enthalpy in data set [1] is -38.7 kcal/mol. Besides, the Tm in data set [2] was found to be 62.1 °C.
In the case of GATCCCATTTGGGATC ((((((....)))))), the folding enthalpy in data set [1] is -37 kcal/mol. In data set [2], the Tm came out at 66.1 °C.
Consider GATCCCCAACGGGATC ((((((....)))))), for which the folding enthalpy in data set [1] was -29.7 kcal/mol. Moreover, the Tm in data set [2] amounted to 57.2 °C.
GATCCCCAAGGGGATC ((((((....)))))): the folding enthalpy in data set [1] was -37.4 kcal/mol. In addition, the Tm in data set [2] came out at 65 °C.
For GATCCCCACGGGGATC ((((((....)))))), in data set [1], the folding enthalpy is -36.2 kcal/mol. The Tm in data set [2] was 66.4 °C.
On the same counts, the results for GATCCCCAGGGGATC ((((((...)))))) are -33.1 kcal/mol and 61.9 °C.
For GATCCCCATAGGGATC ((((((....)))))), the folding enthalpy in data set [1] was -41.1 kcal/mol. Besides, the Tm in data set [2] was found to be 62.8 °C.
GATCCCCCCCGGGATC ((((((....)))))): in data set [1], the folding enthalpy was -38.5 kcal/mol. Besides, the Tm in data set [2] worked out at 57.2 °C.
In the case of GATCCCCCGAGGGATC ((((((....)))))), the folding enthalpy in data set [1] is -34.6 kcal/mol. Also, in data set [2], the Tm was determined as 62.1 °C.
Turning to GATCCCCCGCGGGATC ((((((....)))))), the folding enthalpy in data set [1] was -34.2 kcal/mol. Moreover, the Tm in data set [2] came to 57.2 °C.
In the case of GATCCCCCGGGGATC ((((((...)))))), the folding enthalpy in data set [1] was -31.5 kcal/mol. The Tm in data set [2] turned out to be 64.8 °C.
Turning to GATCCCCCGTGGGATC ((((((....)))))), in data set [1], the folding enthalpy was -36.7 kcal/mol. For the same sequence, in data set [2], the Tm is 60.5 °C.
GATCCCCCTGGGATC ((((((...)))))): the folding enthalpy in data set [1] is -38.4 kcal/mol. Besides, the Tm in data set [2] was determined as 62.1 °C.
With GATCCCCGAAAGGGAATC (((.(((....))).))), the folding enthalpy in data set [1] is -21.8 kcal/mol. Besides, the Tm in data set [2] came to 44.9 °C.
As for GATCCCCGAAAGGGATC (((.(((....)))))), the folding enthalpy in data set [1] was -29.8 kcal/mol. In data set [2], the Tm turned out to be 56.2 °C.
The corresponding values for GATCCCCGAAAGGGTATC (((.(((....))).))) are -21.1 kcal/mol and 42.2 °C.
On the same counts, the results for GATCCCCGCCGGGATC ((((((....)))))) are -40.3 kcal/mol and 57.7 °C.
As for GATCCCCGCTGGGATC ((((((....)))))), the folding enthalpy in data set [1] was -32.9 kcal/mol. Also, the Tm in data set [2] worked out at 61.8 °C.
Turning to GATCCCCGGAGGGATC ((((((....)))))), the folding enthalpy in data set [1] is -19.2 kcal/mol. The Tm in data set [2] came out at 59.5 °C.
On the same counts, the results for GATCCCCTAGGGGATC ((((((....)))))) are -44.1 kcal/mol and 66.6 °C.
Take GATCCCCTGGGGGATC ((((((....)))))): the folding enthalpy in data set [1] is -36.4 kcal/mol. Further, the Tm in data set [2] amounted to 66.6 °C.
Turning to GATCCCGAAAGGGTATC ((((((....))).))), the folding enthalpy in data set [1] was -15.8 kcal/mol. Besides, the Tm in data set [2] was determined as 45.5 °C.

(Values after the array DNA melting data of Ke et al. (doi:10.1101/2024.01.08.574731).)
